From ChEMBL document CHEMBL1148106, “Potent cytotoxic lignans from Justicia procumbens and their effects on nitric oxide and tumor necrosis factor-alpha production in mouse macrophages” (J Nat Prod, 2002)
≈ marks a conversion by molar mass, not a printed value. Numbered stars: 1 amine (or outer) side, 2 acyl side, 3 side chain; on linkers, the order of the positions; unused ones are H or OH. Bridge positions count the residues as written; N and C are the ends. Square brackets hold non-standard residues; d marks the D form. Peptide text beside a SMILES is read from it. I, II: the chains in the order shown. Actinocin(1to9) = Cc1c2oc3c(C)ccc(C(=O)[*:2])c3nc-2c(C(=O)[*:1])c(N)c1=O; NMeV = CN[C@H](C(=O)O)C(C)C; Sar = CNCC(=O)O

Tests used:
RAW264.7 [1] = test: Antiinflammatory activity in LPS-stimulated mouse RAW264.7 cells assessed as effect on TNFalpha formation pretreated 1 hr before LPS challenge measured after 24 hrs; type: functional, cell-based
Summary of the method: (§1)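 Medium from RAW 264.7 macrophages (2 × 10⁵ cells/well, adhered overnight) pretreated 1 h at 37 °C with drug or 0.5% DMSO vehicle and then given 1 µg/mL LPS (E. coli 0111:B4) for 24 h. Supernatant stored at -70 °C, and TNF-α quantified by ELISA kit per manufacturer. Mean ± SEM, n = 3.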

[2] = Cytotoxicity against mouse 212 cells by MTT assay; type: functional; conditions: read-out: ED50 (the source's name)
Summary of the method: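 Ha-ras-inducible NIH/3T3-derived 212 cells maintained in MEM alpha with 10% FBS and antibiotics, with 10 mM HEPES pH 7.3 added for the assay. Seeded at (1-3) × 10³ cells/well, allowed 6 h to attach, then exposed to drug 6 days at 37 °C. MTT pulse 4 h, SDS/HCl lysis, absorbance at 550 nm. Cell death expressed as percent MTT inhibition.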

[3] = Cytotoxicity against human Hep3B cells by MTT assay; type: functional, Hep 3B2; conditions: read-out: ED50 (the source's name)
Summary of the method: (§2)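 Human lines from ATCC grown in DMEM with 10% FBS, 2 mM L-glutamine, penicillin and streptomycin, plus 10 mM HEPES pH 7.3 for the assay. (1-3) × 10³ cells/well, 6 h attachment, then drug exposure for 6 days at 37 °C. MTT added for 4 h, cells lysed in 10% SDS/0.01 M HCl, A550 read. Death calculated as percent MTT inhibition.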

HepG2 = test: Cytotoxicity against human HepG2 cells by MTT assay; type: functional; conditions: read-out: ED50 (the source's name); summary of the method: as §2
HT-29 = test: Cytotoxicity against human HT-29 cells by MTT assay; type: functional; conditions: read-out: ED50 (the source's name)
Summary of the method: (§3)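 Cells grown in DMEM with 10% FBS plus antibiotics; assay medium supplemented with 10 mM HEPES pH 7.3, 37 °C CO2 incubator. (1-3) × 10³ cells/100 µL seeded, 6 h attachment, drug exposure 6 days. MTT added for 4 h at 37 °C, cells lysed in 10% SDS/0.01 M HCl, A550 read; cell death expressed as % MTT inhibition versus cell-only and medium-blank wells.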

RAW264.7 [4] = test: Antiinflammatory activity in LPS-stimulated mouse RAW264.7 cells assessed as effect on NO production pretreated 1 hr before LPS challenge measured after 24 hrs; type: functional, cell-based
Summary of the method: (§4)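 RAW 264.7 cells in DMEM with 10% FBS and antibiotics, 2 × 10⁵ cells/well, adhered overnight. Pretreated 1 h at 37 °C with drug or vehicle (final DMSO 0.5%), then stimulated with 1 µg/mL E. coli 0111:B4 LPS for 24 h. Medium nitrite measured by Griess reaction (sulfanilamide, HCl, naphthylethylenediamine, 10 min room temperature, A550) against a NaNO2 standard curve. Mean ± SEM, n = 3.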

RAW264.7 [5] = test: Antiinflammatory activity in LPS-stimulated mouse RAW264.7 cells assessed as effect on TNFalpha formation at 30 uM pretreated 1 hr before LPS challenge measured after 24 hrs; type: functional; summary of the method: as §1
Ca-Ski = test: Cytotoxicity against human CaSKi cells by MTT assay; type: functional; conditions: read-out: ED50 (the source's name); summary of the method: as §2
SiHa = test: Cytotoxicity against human SiHa cells by MTT assay; type: functional; conditions: for EC50: Homo sapiens, SiHa, read-out: ED50 (the source's name); summary of the method: as §2
HCT-116 = test: Cytotoxicity against human HCT116 cells by MTT assay; type: functional; conditions: read-out: ED50 (the source's name); summary of the method: as §3
RAW264.7 [6] = test: Antiinflammatory activity in LPS-stimulated mouse RAW264.7 cells assessed as effect on NO production at 1 uM pretreated 1 hr before LPS challenge measured after 24 hrs; type: functional; summary of the method: as §4
RAW264.7 [7] = test: Antiinflammatory activity in LPS-stimulated mouse RAW264.7 cells assessed as effect on TNFalpha formation at 0.3 uM pretreated 1 hr before LPS challenge measured after 24 hrs; type: functional; summary of the method: as §1
MCF7 = test: Cytotoxicity against human MCF7 cells by MTT assay; type: functional; conditions: read-out: ED50 (the source's name); summary of the method: as §3
[8] = Cytotoxicity against human MCF7-ras cells by MTT assay; type: functional; conditions: read-out: ED50 (the source's name); summary of the method: as §3
RAW264.7 [9] = test: Antiinflammatory activity in LPS-stimulated mouse RAW264.7 cells assessed as effect on TNFalpha formation at 0.1 uM pretreated 1 hr before LPS challenge measured after 24 hrs; type: functional; summary of the method: as §1
RAW264.7 [10] = test: Antiinflammatory activity in LPS-stimulated mouse RAW264.7 cells assessed as effect on NO production at 0.3 uM pretreated 1 hr before LPS challenge measured after 24 hrs; type: functional; summary of the method: as §4
RAW264.7 [11] = test: Antiinflammatory activity in LPS-stimulated mouse RAW264.7 cells assessed as effect on NO production at 3 uM pretreated 1 hr before LPS challenge measured after 24 hrs; type: functional
Summary of the method: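 RAW 264.7 cells at 2 × 10⁵ per well in DMEM/10% FBS, adhered overnight. Pretreated 1 h at 37 °C with drug or vehicle (DMSO fixed at 0.5% final), then LPS (E. coli 0111:B4) 1 µg/mL for 24 h. Medium nitrite measured by Griess reaction (10 min RT, A550) against NaNO2 standard curve; mean ± SEM, n = 3, compared with control.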

RAW264.7 [12] = test: Antiinflammatory activity in LPS-stimulated mouse RAW264.7 cells assessed as effect on NO production at 10 uM pretreated 1 hr before LPS challenge measured after 24 hrs; type: functional; summary of the method: as §4
RAW264.7 [13] = test: Antiinflammatory activity in LPS-stimulated mouse RAW264.7 cells assessed as effect on NO production at 30 uM pretreated 1 hr before LPS challenge measured after 24 hrs; type: functional; summary of the method: as §4

Row | SMILES | EC50 [2] [µg/mL] | EC50 [3] [µg/mL] | EC50 (HepG2) [µg/mL] | EC50 (HT-29) [µg/mL] | inhibition at 30 µM (RAW264.7 [5]) [%] | EC50 (HCT-116) [µg/mL] | also measured
1 | C[C@@H]1C[C@H]2[C@@H]3CCC4=CC(=O)C=C[C@]4(C)[C@@]3(F)[C@@H](O)C[C@]2(C)[C@@]1(O)C(=O)CO [DEXAMETHASONE] | – | – | – | – | – | – | IC50 (RAW264.7 [1]): 700 nM
2 | COc1cc2c(O[C@@H]3OC[C@](O)(CO)[C@H]3O[C@H]3OC[C@@H](O)[C@@H](O)[C@@H]3O)c3c(c(-c4ccc5c(c4)OCO5)c2cc1OC)C(=O)OC3 | 3.1 (≈ 4.81 µM) | 3.1 (≈ 4.81 µM) | 3.9 (≈ 6.05 µM) | 6.7 (≈ 10.4 µM) | – | – | –
3 | CC(=N)NCc1cccc(CN)c1 [1400W] | – | – | – | – | – | – | IC50 (RAW264.7 [4]): 3.1 µM
4 | COc1cc2c(O[C@@H]3OC[C@](O)(CO[C@@H]4OC[C@@H](O)[C@H](O)[C@H]4O)[C@H]3O[C@H]3OC[C@@H](O)[C@@H](O[C@@H]4OC[C@](O)(CO)[C@H]4O)[C@@H]3O)c3c(c(-c4ccc5c(c4)OCO5)c2cc1OC)C(=O)OC3 | – | – | – | – | -26 | – | –
5 | Cc1c2oc3c(C)ccc(C(=O)N[C@@H]4C(=O)N[C@H](C(C)C)C(=O)N5CCC[C@H]5C(=O)N(C)CC(=O)N(C)[C@@H](C(C)C)C(=O)O[C@@H]4C)c3nc-2c(C(=O)N[C@@H]2C(=O)N[C@H](C(C)C)C(=O)N3CCC[C@H]3C(=O)N(C)CC(=O)N(C)[C@@H](C(C)C)C(=O)O[C@@H]2C)c(N)c1=O [DACTINOMYCIN] (I: T[dV]P[Sar][NMeV] / II: T[dV]P[Sar][NMeV]; ester I:1-I:C, II:1-II:C; linker I:N-II:N via Actinocin(1to9)) | – | – | – | – | – | – | EC50 (Ca-Ski): 1.9 ng/mL (≈ 0.00151 µM); ED50 (SiHa): 8.1 ×10⁻⁴ ug/ml
6 | O=c1[nH]cc(F)c(=O)[nH]1 [FLUOROURACIL] | – | 0.0715 (≈ 0.55 µM) | 0.033 (≈ 0.254 µM) | 0.074 (≈ 0.569 µM) | – | 0.48 (≈ 3.69 µM) | –
7 | COc1cc2c(OC)c3c(c(-c4ccc5c(c4)OCO5)c2cc1OC)C(=O)OC3 [JUSTICIDIN A] | 0.0227 (≈ 0.0576 µM) | 0.029 (≈ 0.0735 µM) | 0.02 (≈ 0.0507 µM) | – | – | – | inhibition at 1 µM (RAW264.7 [6]): 19.8%; inhibition at 0.3 µM (RAW264.7 [7]): -158%; EC50 (Ca-Ski): 3 ng/mL (≈ 0.00761 µM); EC50 (SiHa): 0.0074 µg/mL (≈ 0.0188 µM); EC50 (MCF7): 0.39 µg/mL (≈ 0.989 µM); EC50 [8]: 0.074 µg/mL (≈ 0.188 µM); inhibition at 0.1 µM (RAW264.7 [9]): -6%; inhibition at 0.3 µM (RAW264.7 [10]): 20.3%
8 | COc1cc2c(O[C@@H]3OC[C@](O)(CO)[C@H]3O)c3c(c(-c4ccc5c(c4)OCO5)c2cc1OC)C(=O)OC3 [TUBERCULATIN] | – | 0.014 (≈ 0.0273 µM) | 0.04 (≈ 0.0781 µM) | 0.29 (≈ 0.566 µM) | – | 0.28 (≈ 0.546 µM) | inhibition at 3 µM (RAW264.7 [11]): 16.9%; EC50 (SiHa): 0.12 µg/mL (≈ 0.234 µM); EC50 (MCF7): 0.97 µg/mL (≈ 1.89 µM); EC50 [8]: 0.09 µg/mL (≈ 0.176 µM)
9 | COc1cc2c(O)c3c(c(-c4ccc5c(c4)OCO5)c2cc1OC)C(=O)OC3 [DIPHYLLIN] | 2.7 (≈ 7.1 µM) | 3.6 (≈ 9.46 µM) | 0.4 (≈ 1.05 µM) | 2.5 (≈ 6.57 µM) | -22.2 | 0.8 (≈ 2.1 µM) | inhibition at 10 µM (RAW264.7 [12]): -28.4%; inhibition at 30 µM (RAW264.7 [13]): -0.5%
10 | COc1cc2c(O[C@@H]3OC[C@](O)(CO[C@@H]4OC[C@@H](O)[C@H](O)[C@H]4O)[C@H]3O[C@H]3OC[C@@H](O)[C@@H](O)[C@@H]3O)c3c(c(-c4ccc5c(c4)OCO5)c2cc1OC)C(=O)OC3 | – | – | – | – | 18.7 | – | –
